# Experiments:
# [1] = target: D(2) dopamine receptor (Rattus norvegicus, UniProt P61169); experiment: In vitro binding affinity towards Dopamine receptor D2 of rat striatal membranes using [3H]- raclopride
# Outline: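 Male Sprague–Dawley rat (180–200 g) striatal membranes (125–150 μg protein) incubated 60 min at 25 °C with 0.8 nM [3H]raclopride in 50 mM Tris-HCl pH 7.4 with 120 mM NaCl, 5 mM KCl, 2 mM CaCl2, 1 mM MgCl2, 0.1% ascorbic acid. Nonspecific: 1 μM (+)-butaclamol. Filtration, scintillation counting; IC50 fitted, Ki by Cheng–Prusoff; mean ± SEM of 2–4 triplicate experiments.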
# [2] = target: T1, Adrenergic receptor alpha-1 (Rattus norvegicus, UniProt P15823+P23944+P43140); experiment: In vitro binding affinity was evaluated on alpha-1 adrenergic receptor from rat cerebral cortex by using [3H]prazosin as radioligand; assay type: tissue-based
# T1 sequence (P15823 whole entry): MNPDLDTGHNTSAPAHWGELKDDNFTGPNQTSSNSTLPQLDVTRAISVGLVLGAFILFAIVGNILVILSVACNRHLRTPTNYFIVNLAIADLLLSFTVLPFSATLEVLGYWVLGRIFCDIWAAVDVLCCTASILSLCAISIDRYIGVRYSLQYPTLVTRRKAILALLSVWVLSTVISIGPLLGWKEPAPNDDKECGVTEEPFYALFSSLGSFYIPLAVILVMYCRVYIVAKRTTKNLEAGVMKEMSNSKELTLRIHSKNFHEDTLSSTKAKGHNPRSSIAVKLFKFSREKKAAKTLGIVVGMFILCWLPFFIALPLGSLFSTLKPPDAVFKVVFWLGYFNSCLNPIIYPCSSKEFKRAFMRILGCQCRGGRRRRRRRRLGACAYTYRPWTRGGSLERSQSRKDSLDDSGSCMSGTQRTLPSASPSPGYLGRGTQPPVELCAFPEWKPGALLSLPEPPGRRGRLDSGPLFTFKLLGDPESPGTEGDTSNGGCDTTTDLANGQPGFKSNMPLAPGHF
# T1 sequence (P23944 whole entry): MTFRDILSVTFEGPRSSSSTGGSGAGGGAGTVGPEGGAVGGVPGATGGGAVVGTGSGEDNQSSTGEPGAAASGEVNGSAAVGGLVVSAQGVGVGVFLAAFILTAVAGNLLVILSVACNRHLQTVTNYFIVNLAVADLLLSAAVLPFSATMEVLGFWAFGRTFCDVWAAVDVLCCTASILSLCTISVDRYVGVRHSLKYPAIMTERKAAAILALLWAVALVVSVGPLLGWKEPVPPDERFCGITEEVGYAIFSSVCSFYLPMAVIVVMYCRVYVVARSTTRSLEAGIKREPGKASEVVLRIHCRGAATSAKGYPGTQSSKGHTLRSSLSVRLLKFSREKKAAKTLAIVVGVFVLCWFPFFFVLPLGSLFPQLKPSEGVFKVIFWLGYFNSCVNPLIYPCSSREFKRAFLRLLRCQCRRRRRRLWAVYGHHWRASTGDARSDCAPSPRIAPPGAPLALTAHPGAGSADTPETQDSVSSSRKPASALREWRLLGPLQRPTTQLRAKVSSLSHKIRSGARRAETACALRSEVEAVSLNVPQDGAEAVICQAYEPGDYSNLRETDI
# T1 sequence (P43140 whole entry): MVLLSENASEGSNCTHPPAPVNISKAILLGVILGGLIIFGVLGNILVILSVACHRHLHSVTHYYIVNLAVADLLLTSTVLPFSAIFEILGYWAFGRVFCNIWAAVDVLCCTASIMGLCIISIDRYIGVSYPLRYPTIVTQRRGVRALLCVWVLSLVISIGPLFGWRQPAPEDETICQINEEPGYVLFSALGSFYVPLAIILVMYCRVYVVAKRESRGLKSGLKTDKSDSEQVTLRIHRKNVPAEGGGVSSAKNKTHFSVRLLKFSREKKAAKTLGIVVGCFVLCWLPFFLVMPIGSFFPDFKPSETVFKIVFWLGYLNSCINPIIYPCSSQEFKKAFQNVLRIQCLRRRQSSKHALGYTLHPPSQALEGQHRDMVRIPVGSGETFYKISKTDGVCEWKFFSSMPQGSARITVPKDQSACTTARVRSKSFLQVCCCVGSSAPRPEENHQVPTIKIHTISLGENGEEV
# Outline: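 Nonspecific: 10 μM phentolamine. Filter-bound radioactivity by scintillation; IC50 from competition curves, Ki by Cheng–Prusoff; mean ± SEM of 2–4 triplicate experiments.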
# [3] = target: T2, 5-hydroxytryptamine receptor 1A (Rattus norvegicus, UniProt P19327); experiment: Binding affinity at 5-hydroxytryptamine 1A (5-HT1A) receptor in rat cerebral cortex using [3H]8-OH-DPAT as radioligand; assay type: tissue-based
# T2 sequence (P19327 whole entry): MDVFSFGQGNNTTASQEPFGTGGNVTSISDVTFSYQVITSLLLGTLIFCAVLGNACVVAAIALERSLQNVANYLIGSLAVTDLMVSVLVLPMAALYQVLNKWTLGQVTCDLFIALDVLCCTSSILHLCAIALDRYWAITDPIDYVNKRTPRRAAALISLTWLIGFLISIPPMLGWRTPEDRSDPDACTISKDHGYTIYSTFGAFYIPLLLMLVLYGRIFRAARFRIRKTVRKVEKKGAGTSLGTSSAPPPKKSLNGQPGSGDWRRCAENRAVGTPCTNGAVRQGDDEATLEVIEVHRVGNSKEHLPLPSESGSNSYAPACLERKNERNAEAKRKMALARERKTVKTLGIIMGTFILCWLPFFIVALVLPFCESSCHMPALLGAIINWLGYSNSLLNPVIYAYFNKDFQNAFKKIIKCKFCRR
# Chain of D(2) dopamine receptor (P61169 whole entry): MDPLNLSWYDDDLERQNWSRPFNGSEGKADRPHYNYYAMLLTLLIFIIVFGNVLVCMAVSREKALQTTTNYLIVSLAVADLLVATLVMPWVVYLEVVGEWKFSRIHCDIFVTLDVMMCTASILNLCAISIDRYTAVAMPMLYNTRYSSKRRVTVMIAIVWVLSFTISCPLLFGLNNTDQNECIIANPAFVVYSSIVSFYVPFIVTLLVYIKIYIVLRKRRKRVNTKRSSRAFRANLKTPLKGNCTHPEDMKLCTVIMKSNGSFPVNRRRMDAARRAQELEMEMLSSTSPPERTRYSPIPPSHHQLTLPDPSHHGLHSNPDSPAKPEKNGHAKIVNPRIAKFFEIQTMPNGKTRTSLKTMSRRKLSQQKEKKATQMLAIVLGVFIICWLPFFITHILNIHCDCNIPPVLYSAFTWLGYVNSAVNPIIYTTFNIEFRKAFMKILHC
Ki [1] [nM],Ki [2] [nM],Ki [3] [nM],Compound
> 10000,> 1000,61,COc1ccccc1N1CCN(CN2C(=O)CC(=C3c4ccccc4-c4ccccc43)C2=O)CC1
> 1000,249,72,O=C1CC(=C2c3ccccc3-c3ccccc32)C(=O)N1CCCCN1CCN(c2cccc(Cl)c2)CC1
,,15,O=C1CC(=C(c2ccccc2)c2ccccc2)C(=O)N1CCCCN1CCN(c2cccc(C(F)(F)F)c2)CC1
> 10000,10,9,COc1ccccc1N1CCN(CCCCN2C(=O)CC(=C3c4ccccc4-c4ccccc43)C2=O)CC1
> 10000,791,114,O=C1CC(=C2c3ccccc3-c3ccccc32)C(=O)N1CN1CCN(c2cccc(C(F)(F)F)c2)CC1
> 1000,161,37,COc1ccccc1N1CCN(CCCN2C(=O)CC(=C3c4ccccc4-c4ccccc43)C2=O)CC1
,,237,COc1ccccc1N1CCN(C/C=C\CN2C(=O)CC(=C(c3ccccc3)c3ccccc3)C2=O)CC1
,,27,COc1ccccc1N1CCN(C/C=C/CN2C(=O)CC(=C(c3ccccc3)c3ccccc3)C2=O)CC1
> 10000,196,> 10000,O=C1CC(=C2c3ccccc3-c3ccccc32)C(=O)N1CCN1CCN(c2ccccc2)CC1
> 10000,> 10000,> 10000,O=C1CC(=C2c3ccccc3-c3ccccc32)C(=O)N1CCN1CCN(c2cccc(Cl)c2)CC1
> 10000,> 1000,201,O=C1CC(=C2c3ccccc3-c3ccccc32)C(=O)N1CN1CCN(c2ccccc2)CC1
> 10000,316,42,O=C1CC(=C2c3ccccc3-c3ccccc32)C(=O)N1CN1CCN(c2cccc(Cl)c2)CC1
> 10000,57,> 10000,COc1ccccc1N1CCN(CCN2C(=O)CC(=C3c4ccccc4-c4ccccc43)C2=O)CC1
397,60,14,O=C1CC(=C2c3ccccc3-c3ccccc32)C(=O)N1CCCCN1CCN(c2ccccc2)CC1
,,6.6,COc1ccccc1N1CCN(CC#CCN2C(=O)CC(=C(c3ccccc3)c3ccccc3)C2=O)CC1
,51,,O=C1CC(=C(c2ccccc2)c2ccccc2)C(=O)N1CCCCN1CCN(c2ccc(F)cc2)CC1

Compound,Ki [1] [nM],Ki [2] [nM],Ki [3] [nM]
O=C1CC(=C2c3ccccc3-c3ccccc32)C(=O)N1CCCN1CCN(c2cccc(C(F)(F)F)c2)CC1,> 10000,> 10000,> 1000
O=C1CC(=C2c3ccccc3-c3ccccc32)C(=O)N1CCCCN1CCN(c2ccc(F)cc2)CC1,> 10000,266,> 10000
O=C1CC(=C2c3ccccc3-c3ccccc32)C(=O)N1CCCCN1CCN(c2cccc(C(F)(F)F)c2)CC1,> 1000,> 10000,> 1000
O=C1CC(=C2c3ccccc3-c3ccccc32)C(=O)N1CN1CCN(c2ccc(F)cc2)CC1,> 10000,> 1000,> 1000
O=C1CC(=C2c3ccccc3-c3ccccc32)C(=O)N1CCCN1CCN(c2cccc(Cl)c2)CC1,> 10000,> 10000,> 1000
O=C1CC(=C2c3ccccc3-c3ccccc32)C(=O)N1CCCN1CCN(c2ccccc2)CC1,> 1000,646,> 1000
O=C1CC(=C2c3ccccc3-c3ccccc32)C(=O)N1CCN1CCN(c2ccc(F)cc2)CC1,> 10000,56,> 10000
O=C1CC(=C2c3ccccc3-c3ccccc32)C(=O)N1CCCN1CCN(c2ccc(F)cc2)CC1,> 10000,61,> 10000
O=C1CC(=C2c3ccccc3-c3ccccc32)C(=O)N1CCN1CCN(c2cccc(C(F)(F)F)c2)CC1,> 10000,> 10000,> 10000

# — ChEMBL document CHEMBL1132270, “Synthesis and structure-activity relationships of a new model of arylpiperazines. 4. 1-[omega-(4-Arylpiperazin-1-yl)alkyl]-3-(diphenylmethylene) - 2, 5-pyrrolidinediones and -3-(9H-fluoren-9-ylidene)-2, 5-pyrrolidinediones: study of the steric requirements of the terminal amide fragment on 5-HT1A …” (J Med Chem, 1999)
